# Assay results from ChEMBL document CHEMBL4024713, “Novel aryl piperazines for alleviation of 'andropause' associated prostatic disorders and depression” (Eur J Med Chem, 2017).
# The source made the active and inactive calls. The calls are words filed in the database; no cut-off is given here.
# What was measured:
# [1] = tested on: LNCaP; assay: Cytotoxicity against human LNCAP cells after 24 hrs by MTT assay; type: functional, cell-based
# [2] = tested on: Rattus norvegicus; assay: Toxicity in citral-induced prostatic hyperplasia Sprague-Dawley rat model assessed as effect on seminal vesicle weight at 10 mg/kg, po administered once daily coadministered with citral for 21 days measured 24 hrs last post dose; type: organism-based; conditions: in vivo
# [3] = tested on: Rattus norvegicus; assay: Toxicity in citral-induced prostatic hyperplasia Sprague-Dawley rat model assessed as effect on testis weight at 10 mg/kg, po administered once daily coadministered with citral for 21 days measured 24 hrs last post dose; type: organism-based; conditions: in vivo
# [4] = tested on: Rattus norvegicus; assay: Toxicity in citral-induced prostatic hyperplasia Sprague-Dawley rat model assessed as effect on epididymis weight at 10 mg/kg, po administered once daily coadministered with citral for 21 days measured 24 hrs last post dose; type: organism-based; conditions: in vivo
# [5] = tested on: Mus musculus; assay: Anti-depressant like activity in Swiss albino mouse assessed as reduction in immobility time at 20 mg/kg, po administered 60 mins prior to test measured for 5 mins by forced swim test relative to control; type: functional; design: scale not given: the % may be the effect or the level left
# Procedure, shortened: (§1)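 Male Swiss albino mice (20-25 g); compound 20 mg/kg, imipramine 60 mg/kg or fluoxetine 20 mg/kg given orally in 1% gum acacia (10 mL/kg). After 60 min: 15 min pre-swim in a water cylinder (10 cm depth, 25 ± 1 °C), then retest at 24 h. Immobility recorded for 5 min after 1 min acclimatization; N = 7-9, mean ± SEM, unpaired t-test.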
# [6] = tested on: PC-3; assay: Cytotoxicity against human PC3 cells after 24 hrs by MTT assay; type: functional, cell-based; conditions: PC-3, 24 h
# [7] = tested on: DU-145; assay: Cytotoxicity against human DU145 cells after 24 hrs by MTT assay; type: functional, cell-based; conditions: DU-145, 24 h
# [8] = tested on: Rattus norvegicus; assay: Anti-androgenic activity in citral-induced prostatic hyperplasia Sprague-Dawley rat model assessed increase in distinction between stromal and acinar compartments at 10 mg/kg, po administered once daily coadministered with citral for 21 days measured 24 hrs last post dose by hematoxyline and eosin stainig based light microscopic analysis; type: functional, organism-based
# Procedure, shortened: (§2)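 Adult male Sprague-Dawley rats (250-280 g, n = 5), citral 100 mg/kg orally once daily for 28 days. From day 8, compound or flutamide at 10 mg/kg orally once daily for the remaining 21 days. Prostate weight is expressed relative to the citral group (100%). Prostates fixed in 10% formalin; 5 μ sections stained with H&E, examined by light microscopy.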
# [9] = tested on: Rattus norvegicus; assay: Anti-androgenic activity in citral-induced prostatic hyperplasia Sprague-Dawley rat model assessed as prostate weight at 10 mg/kg, po administered once daily coadministered with citral for 21 days measured 24 hrs last post dose (reference value: 100%); type: functional; procedure, shortened: as §2
# [10] = molecular target: T1, Alpha-1A adrenergic receptor (Homo sapiens) (UniProt P35348); assay: Antagonist activity at recombinant human alpha1a adrenergic receptor expressed in human Chem1 cell membrane assessed as reduction in ephinephrine-induced calcium mobilization at 1 uM by fluoforte dye based fluorescence assay relative to ephinephrine; type: functional
# T1 sequence (whole entry): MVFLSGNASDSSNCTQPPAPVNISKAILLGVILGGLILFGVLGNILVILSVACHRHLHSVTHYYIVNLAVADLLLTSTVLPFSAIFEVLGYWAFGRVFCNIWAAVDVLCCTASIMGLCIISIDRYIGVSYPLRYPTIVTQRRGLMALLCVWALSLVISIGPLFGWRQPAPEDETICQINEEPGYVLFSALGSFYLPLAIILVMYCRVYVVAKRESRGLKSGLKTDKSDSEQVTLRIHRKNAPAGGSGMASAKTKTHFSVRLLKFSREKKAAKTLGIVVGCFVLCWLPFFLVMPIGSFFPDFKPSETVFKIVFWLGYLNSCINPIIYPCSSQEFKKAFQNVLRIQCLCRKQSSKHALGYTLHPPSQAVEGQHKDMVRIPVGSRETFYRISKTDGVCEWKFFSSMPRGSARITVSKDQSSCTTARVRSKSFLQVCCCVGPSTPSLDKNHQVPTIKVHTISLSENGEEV
# Procedure, shortened: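 α1A-adrenergic receptor-expressing Chem-1 cells, 4 x 10^4/well overnight, loaded with FluoForte calcium dye 45 min at 37 °C then 15 min at room temperature. Compounds at 1 μM; epinephrine 20 μM added at 10 s; tamsulosin 100 nM and 1 μM as reference. Fluorescence (ex 490/em 525 nm) read for 180 s as RFU.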
# [11] = tested on: Mus musculus; assay: Toxicity in Swiss albino mouse assessed as latency time to fall at 20 mg/kg, po measured at 1 hr interval for 4 hrs by rotarod test; type: organism-based; conditions: in vivo
# Procedure, shortened: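 Mice trained on the rotarod (5 to 10 rpm), 2 min trials, 3 per day for two days. On day 3, tested before oral dosing and at 1, 2, 3 and 4 h after, recording latency to fall.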
# [12] = tested on: Mus musculus; assay: Anti-depressant like activity in Swiss albino mouse assessed as reduction in immobility time at 20 mg/kg, po measured for 5 mins by tail suspension test; type: functional, organism-based
# Procedure, shortened: (§3)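 Male Swiss albino mice dosed orally in 1% gum acacia; imipramine as standard. Each mouse suspended by the tail with tape to a horizontal bar 60 cm above the table. Immobility (no limb or body movement other than respiration) recorded for 5 min after 1 min acclimatization; N = 5.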
# [13] = tested on: Mus musculus; assay: Toxicity in Swiss albino mouse assessed as effect on locomotor activity at 20 mg/kg, po measured at 5 mins interval for 90 mins by open field test; type: organism-based; conditions: in vivo
# Procedure, shortened: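 Male Swiss albino mice in an activity chamber, infrared beam-break counting over 24 intervals of 5 min (120 min). Oral dosing after the 6th interval; six animals per group.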
# [14] = molecular target: T2, Androgen receptor (Homo sapiens) (UniProt P10275); assay: Antagonist activity at AR (unknown origin) expressed in African green monkey COS7 cells at 7.5 uM after 24 hrs by dual luciferase reporter gene assay; type: cell-based
# T2 sequence (whole entry): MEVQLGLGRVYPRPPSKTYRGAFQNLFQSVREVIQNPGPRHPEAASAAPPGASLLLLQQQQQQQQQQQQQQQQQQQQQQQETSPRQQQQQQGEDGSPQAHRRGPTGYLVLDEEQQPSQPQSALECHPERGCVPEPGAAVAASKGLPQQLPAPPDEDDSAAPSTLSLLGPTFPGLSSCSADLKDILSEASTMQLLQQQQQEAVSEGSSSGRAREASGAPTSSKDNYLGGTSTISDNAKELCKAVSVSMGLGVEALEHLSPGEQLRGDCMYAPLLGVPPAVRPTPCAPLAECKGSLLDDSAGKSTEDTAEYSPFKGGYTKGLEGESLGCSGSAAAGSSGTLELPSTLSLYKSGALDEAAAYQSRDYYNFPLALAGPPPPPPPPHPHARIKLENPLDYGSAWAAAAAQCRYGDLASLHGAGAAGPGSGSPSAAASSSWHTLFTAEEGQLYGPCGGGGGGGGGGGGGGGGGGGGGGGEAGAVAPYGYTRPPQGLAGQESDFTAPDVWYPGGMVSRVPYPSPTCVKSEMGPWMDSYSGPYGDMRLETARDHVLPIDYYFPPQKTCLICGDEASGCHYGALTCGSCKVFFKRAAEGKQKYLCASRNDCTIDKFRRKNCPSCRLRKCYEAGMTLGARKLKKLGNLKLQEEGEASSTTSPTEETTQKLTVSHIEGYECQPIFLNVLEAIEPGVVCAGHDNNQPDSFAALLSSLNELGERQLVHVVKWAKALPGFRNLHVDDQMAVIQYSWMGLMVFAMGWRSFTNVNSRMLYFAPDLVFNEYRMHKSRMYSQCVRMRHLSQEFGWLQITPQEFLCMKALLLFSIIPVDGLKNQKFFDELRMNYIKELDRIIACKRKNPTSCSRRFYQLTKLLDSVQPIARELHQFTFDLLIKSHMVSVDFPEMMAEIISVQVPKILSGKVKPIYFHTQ
# Procedure, shortened: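 Cos7 cells (AR-negative) transiently transfected for 8 h with pARE-E1B-LUC reporter plus pCR3.1.AR expression vector. Then in complete medium, treated with compound at 7.5 μM for 24 h; bicalutamide 3 μM as positive control. Luciferase normalized to pRL-SV40 internal control, expressed as RLU relative to control = 100%.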
# [15] = tested on: Mus musculus; assay: Anti-depressant like activity in Swiss albino mouse assessed as reduction in immobility time at 60 mg/kg, po administered 60 mins prior to test measured for 5 mins by forced swim test relative to control; type: functional; design: scale not given: the % may be the effect or the level left; procedure, shortened: as §1
# [16] = tested on: Mus musculus; assay: Anti-depressant like activity in Swiss albino mouse assessed as reduction in immobility time at 60 mg/kg, po measured for 5 mins by tail suspension test; type: functional, organism-based; procedure, shortened: as §3
smiles,measurement,setting,value
O=[N+]([O-])c1cc(C(F)(F)F)ccc1N1CCN(CCN2CCN(c3ccc(C(F)(F)F)cc3[N+](=O)[O-])CC2)CC1,EC50,[1],63.2 µM
Fc1ccccc1N1CCN(CCN2CCN(c3ccccc3F)CC2)CC1,EC50,[1],40 µM
O=[N+]([O-])c1ccc(N2CCN(CCN3CCN(c4ccc([N+](=O)[O-])cc4C(F)(F)F)CC3)CC2)c(C(F)(F)F)c1,EC50,[1],72.2 µM
O=[N+]([O-])c1ccc(N2CCN(CCCN3CCN(c4ccc([N+](=O)[O-])cc4C(F)(F)F)CC3)CC2)c(C(F)(F)F)c1,EC50,[1],55.5 µM
O=[N+]([O-])c1ccc(N2CCN(CCN3CCN(c4ccc(F)cc4)CC3)CC2)cc1,EC50,[1],77.9 µM
c1ccc(N2CCN(CCN3CCN(c4ccccn4)CC3)CC2)nc1,Activity,[2],Non-Toxic
same,Activity,[3],Non-Toxic
same,Activity,[4],Non-Toxic
same,Activity,[5],16.95%
same,EC50,[6],> 80 µM
same,EC50,[1],12.4 µM
same,EC50,[7],> 80 µM
same,Activity,[8],Active
same,Activity,[9],44%
CNCCC(Oc1ccc(C(F)(F)F)cc1)c1ccccc1 (stereo not drawn) [FLUOXETINE],Activity,[5],75.35%
Fc1ccc(N2CCN(CCCN3CCN(c4ccc(F)cc4)CC3)CC2)cc1,EC50,[1],49.2 µM
CC(C)C(=O)Nc1ccc([N+](=O)[O-])c(C(F)(F)F)c1 [FLUTAMIDE],EC50,[1],7 µM
same,Activity,[9],58.8%
COc1ccccc1N1CCN(CCN2CCN(c3ccc([N+](=O)[O-])cc3)CC2)CC1,EC50,[1],46.5 µM
COc1ccccc1N1CCN(CCN2CCN(c3ccc(F)cc3)CC2)CC1,EC50,[1],78.7 µM
Fc1ccccc1N1CCN(CCCN2CCN(c3ccccc3F)CC2)CC1,Activity,[2],Non-Toxic
same,Activity,[3],Non-Toxic
same,Activity,[4],Non-Toxic
same,Activity,[5],20.86%
same,EC50,[6],> 80 µM
same,EC50,[1],10.4 µM
same,EC50,[7],> 80 µM
same,Activity,[8],Active
same,Activity,[9],37%
CCOc1ccccc1OCCN[C@H](C)Cc1ccc(OC)c(S(N)(=O)=O)c1,fold change (FC),[10],1.6
COc1ccccc1N1CCN(CCN2CCN(c3ccccc3OC)CC2)CC1,EC50,[1],40 µM
O=[N+]([O-])c1ccc(N2CCN(CCCN3CCN(c4ccc([N+](=O)[O-])cc4)CC3)CC2)cc1,Activity,[2],Non-Toxic
same,Activity,[3],Non-Toxic
same,Activity,[4],Non-Toxic
same,Activity,[5],69.74%
same,EC50,[6],> 80 µM
same,EC50,[1],11.8 µM
same,Time,[11],120 s
same,EC50,[7],> 80 µM
same,Activity,[12],Active
same,Activity,[13],Non-Toxic
same,Activity,[8],Active
same,Activity,[9],29%
O=[N+]([O-])c1cc(C(F)(F)F)ccc1N1CCN(CCCN2CCN(c3ccc(C(F)(F)F)cc3[N+](=O)[O-])CC2)CC1,Activity,[2],Non-Toxic
same,Activity,[3],Non-Toxic
same,Activity,[4],Non-Toxic
same,Activity,[14],Active
same,Activity,[5],25.71%
same,EC50,[6],> 80 µM
same,EC50,[1],12.2 µM
same,EC50,[7],76.5 µM
same,Activity,[8],Active
same,Activity,[9],51.7%
Fc1ccc(N2CCN(CCN3CCN(c4ccccc4F)CC3)CC2)cc1,EC50,[1],68 µM
Fc1ccc(N2CCN(CCN3CCN(c4ccc(F)cc4)CC3)CC2)cc1,EC50,[1],71.2 µM
CN(C)CCCN1c2ccccc2CCc2ccccc21 [IMIPRAMINE],Activity,[15],40.39%
same,Activity,[16],Active
O=[N+]([O-])c1ccc(N2CCN(CCN3CCN(c4ccc([N+](=O)[O-])cc4)CC3)CC2)cc1,EC50,[1],25.2 µM
